These results are taken from ChEMBL document CHEMBL3244252, “Adriamycin analogues. 3. Synthesis of N-alkylated anthracyclines with enhanced efficacy and reduced cardiotoxicity” (J Med Chem, 1979).

A short description of data set [1]: Aqueous solubility of the compound using 10% propylene glycol vehicle. It is filed as physicochemical. The conditions noted are these: 10% propylene glycol in water.
The next data set is filed under the species Rattus norvegicus. Put plainly: Cardiotoxicity in rat assessed as minimum cumulative cardiotoxic dose by Zbinden test. It is filed as toxicity, organism-based. The conditions noted are these: in vivo. In outline: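 Zbinden cardiotoxicity assay in rats. Drug was given cumulatively, with ECG monitoring. Value is the minimum total dose (mg/kg) that causes significant ECG alterations.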

The test system of data set [2] is L1210. Kind of data set: Selectivity ratio of ED50 for inhibition of DNA synthesis in mouse L1210 cells to ED50 for inhibition of RNA synthesis in mouse L1210 cells. It is filed as functional. The essentials:
(§1)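 L1210 leukemia cells. Drugs were first dissolved in Me2SO to a final 1% Me2SO in the assay medium. Inhibition of DNA and RNA synthesis was measured separately and reported as ED50 (50% inhibitory dose, μM). Selectivity is the ratio of the DNA ED50 to the RNA ED50.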

Data set [3] deals with L1210. Kind of data set: Inhibition of RNA synthesis in mouse L1210 cells. It is filed as functional. Particulars: read-out: ED50 (the source's name). In outline: as §1
Another data set concerns Calf thymus DNA. Put plainly: Binding affinity to calf thymus DNA assessed as change in melting temperature. The conditions noted are these: Bos taurus. The class given is nucleic-acid assay. In outline:
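Drug first dissolved in Me2SO to a final 5% Me2SO in the assay medium. DNA binding is read as the shift in DNA melting temperature (ΔTm). ΔTm below 1 is taken as insignificant binding.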

In data set [4] the test system is P388. Put plainly: Antitumor activity against mouse P388 cells allografted in CDF/BDF mouse assessed as survival time at 37.5 mg/kg, ip administered as qd on day 5, 9, 13. The class given is functional. The conditions noted are these: route intraperitoneal.
Data set [5] has as its system Salmonella typhimurium. Put plainly: Mutagenicity in Salmonella typhimurium TA98 assessed as number of revertants by Ames test in presence of microsomal activation. The class given is toxicity, organism-based. The conditions noted are these: salmonella enterica subsp. enterica serovar typhimurium. In outline:
(§2)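 Ames plate test using Salmonella typhimurium tester strain TA98. Compounds were tested over dose ranges of 0-20 to 0-100 µg/plate, depending on the compound, and the toxicity level per plate was noted. Mutagenicity is expressed as revertants produced per nmol of compound.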
(In general: The Ames test uses bacterial strains that need an amino acid and regain growth without it when mutated back.)

The test system of data set [6] is P388. Put plainly: Antitumor activity against mouse P388 cells allografted in CDF/BDF mouse assessed as survival time at 25 mg/kg, ip administered as qd for 1 to 9 days relative to control. Particulars: route intraperitoneal. It is filed as functional.
A short description of data set [7]: Aqueous solubility of the compound. The conditions noted are these: water. It is filed as physicochemical.
Data set [8] concerns Salmonella typhimurium. Put plainly: Mutagenicity in Salmonella typhimurium TA98 assessed as number of revertants by Ames test in absence of microsomal activation. The class given is toxicity, organism-based. The conditions noted are these: salmonella enterica subsp. enterica serovar typhimurium. In outline: as §2
In data set [9] the test system is L1210. Kind of data set: Inhibition of DNA synthesis in mouse L1210 cells. The conditions noted are these: read-out: ED50 (the source's name). It is filed as functional. In outline:
as §1

Regarding `COc1cccc2c1C(=O)c1c(O)c3c(c(O)c1C2=O)C[C@@](O)(C(C)=O)C[C@@H]3O[C@H]1C[C@H](N(Cc2ccccc2)Cc2ccccc2)[C@H](O)[C@H](C)O1.Cl`, the solubility in [1] is greater than 36000 µg/mL; in data set [7], 200 µg/mL. For the same compound, the MTC in the data set filed under Rattus norvegicus came out at 125 mg/kg. The “Ratio ED50” value with L1210 [2] was greater than 10. For the same compound, the EC50 with L1210 [3] is 10 µM; with L1210 [9], greater than 100 µM. Further, the shift in melting temperature (ΔTm) with Calf thymus DNA was 1.35 °C. Further, the results for the T/C with P388 [4] and in the data set with P388 [6] were 209% and 259%, respectively. In addition, the Activity with Salmonella typhimurium [5] was 0.5 nmol⁻¹; in the data set on Salmonella typhimurium [8], “Non-toxic”.

The solubility is the dissolved amount per volume that the medium holds. Higher therefore signals a readily soluble substance. For orientation: ΔTm means the shift of the melting midpoint relative to a reference. The T/C is the ratio of treated to control.
